The values that follow come from ChEMBL document CHEMBL4138189, “Role of the Benzodioxole Group in the Interactions between the Natural Alkaloids Chelerythrine and Coptisine and the Human Telomeric G-Quadruplex DNA. A Multiapproach Investigation” (J Nat Prod, 2017).

The test system of experiment [1] is Calf thymus DNA. The experiment can be described thus: Binding affinity to calf thymus DNA in presence of KCl by UV-spectra analysis. Particulars: Bos taurus. The experiment is classed as nucleic-acid assay.
The test system of experiment [2] is Quadruplex DNA. The experiment can be described thus: Binding affinity to wild-type telomeric 22 H2 G-quadruplex DNA (unknown origin) assessed as decrease in positive cotton effect at 260 nm at 40 to 80 uM in presence of KCl by electronic circular dichorism spectra analysis. The experiment is classed as nucleic-acid assay. In a few lines:
(§1)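 DNA annealed at 4 μM (strand concentration) in 10 mM Tris, 50 mM KCl, pH 7.5, with or without 40% MPD. ECD spectra were read at 230–350 nm in a 10 mm cell under Peltier temperature control, without ligand and with increasing ligand (0–80 μM). Cotton effects were converted to mean residue ellipticity.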

Experiment [3] can be described thus: Selectivity ratio of EC50 for displacement of thiazole orange from wild-type telomeric 22 H2 G-quadruplex DNA (unknown origin) to EC50 for displacement of thiazole orange from telomeric 22 H1 G-quadruplex DNA (unknown origin). In a few lines: (§2)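 Target DNA (0.62 μM) was mixed with thiazole orange (1.24 μM) in 10 mM Tris, 50 mM KCl, pH 7.5, at 25 °C and titrated with compound. Fluorescence was excited at 501 nm and read at 520–680 nm. Displacement = 100 − (F/F0 × 100); EC50 was taken from displacement versus concentration. Each titration was run at least in triplicate.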

For experiment [4], the system named is Calf thymus DNA. Description: Binding affinity to calf thymus DNA up to 80 uM in presence of KCl by electronic circular dichorism spectra analysis. The experiment is classed as nucleic-acid assay. Particulars: Bos taurus. In a few lines:
as §1

For experiment [5], the target named is Quadruplex DNA. Description: Displacement of thiazole orange from telomeric 22 H1 G-quadruplex DNA (unknown origin) in presence of KCl by fluorescent intercalator displacement assay. The experiment is classed as nucleic-acid assay. In a few lines: as §2
The target of experiment [6] is Quadruplex DNA. The experiment can be described thus: Displacement of thiazole orange from wild-type telomeric 22 H2 G-quadruplex DNA (unknown origin) in presence of KCl by fluorescent intercalator displacement assay. The experiment is classed as nucleic-acid assay. In a few lines: as §2
For experiment [7], the system named is Quadruplex DNA. The experiment can be described thus: Binding affinity to telomeric 22 H1 G-quadruplex DNA (unknown origin) assessed as decrease in positive cotton effect at 260 nm at 40 to 80 uM by electronic circular dichorism spectra analysis. The experiment is classed as nucleic-acid assay. An outline of the steps: as §1
Experiment [8] concerns Quadruplex DNA. Description: Binding affinity to telomeric 22 H1 G-quadruplex DNA (unknown origin) assessed as increase in positive cotton effect at 295 nm at 40 to 80 uM by electronic circular dichorism spectra analysis. The experiment is classed as nucleic-acid assay. In a few lines: as §1
The subject of experiment [9] is Calf thymus DNA. Description: Stabilization of calf thymus DNA assessed as change in melting temperature at 5 uM by fluorescence assay. The experiment is classed as nucleic-acid assay. Particulars: Bos taurus.
Experiment [10] relates to Quadruplex DNA. The experiment can be described thus: Binding affinity to wild-type telomeric 22 H2 G-quadruplex DNA (unknown origin) assessed as increase in positive cotton effect at 295 nm at 40 to 80 uM in presence of KCl by electronic circular dichorism spectra analysis. The experiment is classed as nucleic-acid assay. In a few lines:
as §1

The test system of experiment [11] is Quadruplex DNA. Description: Stabilization of 5'Dabcyl/3'FAM labeled human telomeric sequence G-quadruplex DNA assessed as change in melting temperature at 5 uM in presence of KCl by fluorescence assay. The experiment is classed as nucleic-acid assay. An outline of the steps: (§3)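 Labelled telomeric DNA, 0.25 μM strand, in 10 mM LiOH, pH 7.5 (H3PO4), 50 mM KCl, with increasing ligand. Samples were heated and cooled over 25–95 °C at 0.1 °C/s, held 5 min at 30 °C, then heated to 95 °C at 1 °C/min. Fluorescence excited at 488 nm, read at 520 nm. Tm from first derivative of melting profile; at least triplicate, errors ±0.3 °C.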

The test system of experiment [12] is Quadruplex DNA. Description: Stabilization of 5'Dabcyl/3'FAM labeled human telomeric sequence G-quadruplex DNA assessed as change in melting temperature up to 30 uM in presence of KCl by fluorescence assay. The experiment is classed as nucleic-acid assay. In a few lines: as §3
The subject of experiment [13] is Quadruplex DNA. Description: Binding affinity to telomeric 12 G-quadruplex DNA (unknown origin) assessed as increase in cotton effect amplitude up to 10 fold excess DNA concentration in presence of MPD by electronic circular dichorism spectra analysis. The experiment is classed as nucleic-acid assay.

pEC50: −log10 of the molar value. Calls of active or inactive are those of the source. The calls are words filed in the database; no cut-off is given here.

With `COc1ccc2c(c[n+](C)c3c4cc5c(cc4ccc23)OCO5)c1OC` [CHELERYTHRINE], the result in the experiment on Calf thymus DNA [1], in the experiment with Quadruplex DNA [2], in the experiment with Calf thymus DNA [4], in the experiment with Quadruplex DNA [7], with Quadruplex DNA [8] and with Quadruplex DNA [10] was Active. Besides, the outcome in the experiment on Quadruplex DNA [11] and with Quadruplex DNA [12] was Active. The Ratio EC50 in experiment [3] was determined as 0.7. The pEC50 (in general, the EC50 on a negative log10 scale, so that one unit is a factor of ten) on Quadruplex DNA [5] was 5.59; at Quadruplex DNA [6] it was 5.43. The outcome in the experiment with Calf thymus DNA [9] was inactive.
Regarding `c1c2c(cc3c1OCO3)-c1cc3ccc4c(c3c[n+]1CC2)OCO4` [COPTISINE], the outcome in the experiment with Calf thymus DNA [1], in the experiment with Quadruplex DNA [2], in the experiment on Calf thymus DNA [4], with Quadruplex DNA [13], with Quadruplex DNA [7] and in the experiment on Quadruplex DNA [8] was Active. The outcome with Quadruplex DNA [10], in the experiment on Quadruplex DNA [11] and in the experiment with Quadruplex DNA [12] was Active. Further, the Ratio EC50 in experiment [3] was determined as 2. The negative logarithm of the EC50 (pEC50) at Quadruplex DNA [5] was 4.92; on Quadruplex DNA [6] it was 5.23. Besides, the result in the experiment with Calf thymus DNA [9] was inactive.
